This passage reports EC50, IC50 and Activity results from ChEMBL document CHEMBL1149285, “Identification of novel parasitic cysteine protease inhibitors using virtual screening. 1. The ChemBridge database” (J Med Chem, 2004).

SMILES strings stand for the structures. Activity calls are given as the source filed them. No cut-off for these calls is given here.

The test system of series [1] is Plasmodium falciparum. The series can be described thus: Antiplasmodial activity against chloroquine-resistant Plasmodium falciparum W2 as LDH activity after 48 hrs. In kind it is functional, organism-based. As to conditions: W2, 48 h. The method in brief:
(§1)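 Asynchronous P. falciparum cultures (2% hematocrit, 2% parasitemia) were exposed to compound dilutions prepared in DMSO. They were incubated 48 h at 37 °C in a humidified chamber under 90% N2, 5% CO2, 5% O2. Growth was read as parasite lactate dehydrogenase activity using Malstat reagent. Medium-only and erythrocyte-only wells were included, with chloroquine and artemisinin as positive and DMSO as negative controls.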

A further series deals with T1, Cysteine protease (Leishmania donovani, UniProt Q95WR6).
T1 sequence (Q95WR6 whole entry): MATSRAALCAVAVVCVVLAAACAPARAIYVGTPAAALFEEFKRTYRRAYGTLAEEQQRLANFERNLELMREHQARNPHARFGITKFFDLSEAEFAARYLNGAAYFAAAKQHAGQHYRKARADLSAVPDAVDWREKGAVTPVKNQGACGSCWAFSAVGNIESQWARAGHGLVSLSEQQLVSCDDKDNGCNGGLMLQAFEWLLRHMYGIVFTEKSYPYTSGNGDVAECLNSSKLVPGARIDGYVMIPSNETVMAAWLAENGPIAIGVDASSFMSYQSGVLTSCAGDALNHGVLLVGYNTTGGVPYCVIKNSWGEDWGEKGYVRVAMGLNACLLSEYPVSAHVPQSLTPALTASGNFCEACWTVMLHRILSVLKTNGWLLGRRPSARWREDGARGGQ
As to the kind of experiment: (§2) Inhibition of Leishmania donovani cysteine protease.

For another series, the target named is T2, Falcipain 2 (Plasmodium falciparum, UniProt Q9N6S8).
T2 sequence (Q9N6S8 whole entry): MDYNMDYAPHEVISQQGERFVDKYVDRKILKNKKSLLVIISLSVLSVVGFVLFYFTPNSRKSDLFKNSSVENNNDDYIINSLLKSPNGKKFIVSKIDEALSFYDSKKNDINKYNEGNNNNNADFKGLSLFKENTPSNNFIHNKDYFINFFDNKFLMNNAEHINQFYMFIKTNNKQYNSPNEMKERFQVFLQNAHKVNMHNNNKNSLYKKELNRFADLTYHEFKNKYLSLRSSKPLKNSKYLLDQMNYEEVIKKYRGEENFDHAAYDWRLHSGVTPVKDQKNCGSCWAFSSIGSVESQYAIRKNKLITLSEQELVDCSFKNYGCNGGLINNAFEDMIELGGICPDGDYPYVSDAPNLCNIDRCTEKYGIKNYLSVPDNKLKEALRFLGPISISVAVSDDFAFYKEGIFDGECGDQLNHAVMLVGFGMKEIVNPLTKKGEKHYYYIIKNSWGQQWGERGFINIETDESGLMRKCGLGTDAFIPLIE
The series can be described thus: Inhibition of Plasmodium falciparum recombinant falcipain-2. The procedure, abridged: (§3)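 Equal amounts of recombinant enzyme preincubated 30 min at room temperature with serial inhibitor dilutions from DMSO stocks (DMSO at most 1% in assay) in 100 mM sodium acetate pH 5.5, 10 mM dithiothreitol. Z-Leu-Arg-AMC then added to 25 μM final; fluorescence followed 15 min at room temperature. IC50 taken from percent activity versus concentration plots.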

Another series concerns Leishmania donovani. As to the kind of experiment: Antileishmanial activity against Leishmania donovani promastigotes after 72 hrs by Alamar blue assay. In kind it is functional, organism-based. The procedure, abridged:
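L. donovani promastigote culture at 2 × 10⁶ cells/mL given diluted compounds, incubated 72 h at 26 °C; growth read by Alamar blue. Pentamidine and amphotericin B as reference agents; IC50 computed from growth inhibition curve.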
(Resazurin is reduced to fluorescent resorufin, in cell work by metabolically active cells.)

For series [2], the system named is Vero. The series can be described thus: Cytotoxicity against Vero cells at 23.8 ug/mL by Neutral red assay. Format: cell-based. The settings on record: chlorocebus sabaeus. The method in brief: (§4)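 VERO monkey kidney […] exposed to compounds alongside the antiparasitic assays, viability by Neutral Red uptake; highest concentration tested 23.8 μg/mL; IC50 computed from growth inhibition curve.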

In series [3] the test system is Plasmodium falciparum. The series can be described thus: Antiplasmodial activity against chloroquine-sensitive Plasmodium falciparum D6 after 48 hrs as LDH reporter activity. The settings on record: D6, 48 h. Format: functional, organism-based. The method in brief:
as §1

For series [4], the target named is T3, Cysteine protease falcipain-3 (Plasmodium falciparum, UniProt Q9NBA7).
T3 sequence (Q9NBA7 whole entry): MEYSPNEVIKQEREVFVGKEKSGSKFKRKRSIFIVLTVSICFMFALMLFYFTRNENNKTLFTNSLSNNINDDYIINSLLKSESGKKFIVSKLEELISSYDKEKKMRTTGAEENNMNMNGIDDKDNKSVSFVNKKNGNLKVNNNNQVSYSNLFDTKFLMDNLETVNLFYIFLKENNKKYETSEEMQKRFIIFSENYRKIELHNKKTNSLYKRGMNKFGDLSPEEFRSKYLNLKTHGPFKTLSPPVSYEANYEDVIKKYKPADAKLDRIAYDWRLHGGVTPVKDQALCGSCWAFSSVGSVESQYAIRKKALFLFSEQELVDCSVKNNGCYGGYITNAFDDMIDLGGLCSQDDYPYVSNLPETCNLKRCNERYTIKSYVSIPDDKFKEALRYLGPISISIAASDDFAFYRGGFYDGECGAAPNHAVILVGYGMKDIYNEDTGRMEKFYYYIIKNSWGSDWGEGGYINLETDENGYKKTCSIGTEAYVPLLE
As to the kind of experiment: Inhibition of Plasmodium falciparum recombinant falcipain-3. The method in brief:
as §3

Series [5] concerns Vero. As to the kind of experiment: Cytotoxicity against Vero cells by Neutral red assay. The settings on record: chlorocebus sabaeus. In kind it is cell-based. The method in brief:
as §4

The target of series [6] is T4, Cysteine protease (Leishmania donovani) (UniProt Q95WR6).
T4 sequence (whole entry): T1 sequence (Q95WR6 whole entry)
Described as §2.

Turning to `O=C(O)c1ccccc1N/N=C/c1ccc(/C=N/Nc2ccccc2C(=O)O)cc1`, the EC50 (commonly the concentration at which the effect is half-maximal) with Plasmodium falciparum [1] turned out to be 41 µM; with Plasmodium falciparum [3], 34.8 µM. The IC50 (commonly the concentration that inhibits the measured activity by half) was 72 µM on Cysteine protease, 1 µM at Falcipain 2 and 4.9 µM in series [4]. The outcome with Leishmania donovani was inactive. Moreover, the Activity entry in the series with Vero [2] is “Non-toxic”.
Regarding `O=C(Cn1nnc(-c2ccccc2)n1)N/N=C1\C(=O)Nc2ccccc21`, the results for the EC50 with Plasmodium falciparum [1] and in the series on Plasmodium falciparum [3] were 43.2 µM and 68.5 µM, respectively. In addition, the IC50 at Cysteine protease was 130 µM; on Falcipain 2 it was 27.3 µM; in series [4] it was greater than 50 µM. For the same compound, the outcome with Leishmania donovani was inactive. Moreover, the Activity entry in the series on Vero [2] is recorded as “Non-toxic”.
With `Oc1ccc(/C=N/c2ccc(/N=C/c3ccc(O)cc3O)c(Cl)c2)c(O)c1`, the EC50 in the series with Plasmodium falciparum [1] was determined as 20.9 µM; in the series with Plasmodium falciparum [3] it was 12.3 µM. The concentration for half-maximal inhibition (IC50) came out at 65.3 µM against Cysteine protease, 2.1 µM on Falcipain 2 and 7.5 µM in series [4]. Further, in the series on Leishmania donovani, the result was inactive. In the series on Vero [2], the Activity result is on record as “Non-toxic”.
On to `O=C(CN1C(=O)/C(=N\NC(=O)c2ccncc2)c2ccccc21)Nc1ccccc1`, for which the concentration for a half-maximal effect (EC50) in the series with Plasmodium falciparum [1] amounted to 59.6 µM; with Plasmodium falciparum [3] it was 56.3 µM. Further, the IC50 amounted to 62.6 µM on Cysteine protease, 40.9 µM on Falcipain 2 and 62.2 µM in series [4]. For the same compound, the result in the series on Leishmania donovani was inactive. The Activity entry in the series on Vero [2] is on record as “Non-toxic”.
In turn, `CC(C)CC(=O)N[C@H](C(=O)N[C@H](C(=O)N[C@@H](CC(C)C)[C@@H](O)CC(=O)N[C@@H](C)C(=O)N[C@@H](CC(C)C)[C@@H](O)CC(=O)O)C(C)C)C(C)C` [PEPSTATIN] returned an IC50 against Cysteine protease of 0.16 µM.
Turning to `Oc1cccc(/C=N\c2cccc3c(/N=C/c4cccc(O)c4O)cccc23)c1O`, the concentration for a half-maximal effect (EC50) is 6.6 µM in the series with Plasmodium falciparum [1] and 6.9 µM in the series on Plasmodium falciparum [3]. Besides, the IC50 was 113 µM on Cysteine protease; 28.9 µM with Vero [5]; 4.6 µM at Falcipain 2; 8.8 µM in the series on Leishmania donovani; 5.8 µM in series [4].
For the compound `O=C(CSc1nnnn1-c1ccccc1)Nc1ccc(-n2cnnn2)cc1`, the EC50 amounted to 50.1 µM with Plasmodium falciparum [1] and 62.7 µM in the series with Plasmodium falciparum [3]. Also, the result (in series [6]; in the series with Leishmania donovani) was inactive. For the same compound, the IC50 at Falcipain 2 was 7.5 µM; in series [4], 5.4 µM. In the series with Vero [2], the Activity result is “Non-toxic”.
In the case of `O=C(Cc1nnc(NC(=O)c2ccccc2)s1)N/N=C\c1ccc(O)c(O)c1`, the EC50 with Plasmodium falciparum [1] and in the series with Plasmodium falciparum [3] was greater than 59.9 µM each time. Further, the result (in [6]; with Leishmania donovani) was inactive. Further, the figures for the IC50 (on Falcipain 2; in series [4]) were 31.1 µM and greater than 50 µM, respectively. For the same compound, in the series with Vero [2], the Activity entry was “Non-toxic”.
